Hits are enriched below; roughly 3.1% of the tested compounds scored in any of these assays.
KCNQ1 block: inhibitors of human KCNQ1 channel, primary screen, cell-based, thallium flux, high-throughput; Potassium voltage-gated channel subfamily KQT member 1 (Homo sapiens), P51787; CHO-K1 KCNQ1, FluxOR thallium flux fluorescence; hits give high values; B-score at 10 µM; 1.3% of 310,000 active;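 active means compounds whose thallium flux B-score, printed positive for inhibition, exceeds three library SD while starting fluorescence stays within three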;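 further: channel opened by potassium depolarization with thallium stimulus after 20 min compound exposure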
hERG protect: hERG rescue from dofetilide block, primary screen, cell-based, CHO-hERG, FluxOR thallium flux, dofetilide IC70; Voltage-gated inwardly rectifying potassium channel KCNH2 (Homo sapiens), Q12809; dofetilide IC70 present; activation (rescue from dofetilide block), less the hit threshold, % at 10 µM; 0.51% of 310,000 active; AID 1511, 2009;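 active means activation above the mean of controls blocked by dofetilide plus 5 SD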;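 further: thallium influx through hERG after potassium depolarization seen as dye fluorescence rise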
KCNQ1 pot: potentiators or activators of KCNQ1 channel, primary screen, cell-based, thallium flux, high-throughput; Potassium voltage-gated channel subfamily KQT member 1 (Homo sapiens), P51787; CHO-K1 KCNQ1, thallium flux FluxOR fluorescence; hits give high values; B-score at 10 µM; 0.35% of 310,000 active;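 active means fluorescence ratio B-score, a plate-corrected score, at least three library SD, with initial intensity B-score within 5 SD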
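Assay system: CHO-K1 cells stably expressing KCNQ1; Medium: assay buffer with matched DMSO; Also added: K+/Tl+ depolarizing stimulus; Dosing: single dose; Timing: dye 90 min, compound 20 min, room temperature; Measured by: kinetic FluxOR thallium fluorescence, 10-s 1-Hz baseline, 110-s post-stimulus read; Read-out: peak-minus-minimum fluorescence over initial fluorescence, negative-control normalized, B-scored.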
KCNK9 block: KCNK9 potassium channel inhibitors, primary screen, HEK293 cells, thallium flux. 1.2% of 310,000 active. FluxOR thallium flux fluorescence; hits give low values. Potassium channel subfamily K member 9 (Homo sapiens), Q9NPC2. B-score at 10 µM;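 active means ratio B-score over 3 SD below the library mean, with starting fluorescence within 5 SD of its mean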;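 further: negative B-score means less thallium flux so channel inhibition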
Target sequence (Q9NPC2 whole entry, looked up): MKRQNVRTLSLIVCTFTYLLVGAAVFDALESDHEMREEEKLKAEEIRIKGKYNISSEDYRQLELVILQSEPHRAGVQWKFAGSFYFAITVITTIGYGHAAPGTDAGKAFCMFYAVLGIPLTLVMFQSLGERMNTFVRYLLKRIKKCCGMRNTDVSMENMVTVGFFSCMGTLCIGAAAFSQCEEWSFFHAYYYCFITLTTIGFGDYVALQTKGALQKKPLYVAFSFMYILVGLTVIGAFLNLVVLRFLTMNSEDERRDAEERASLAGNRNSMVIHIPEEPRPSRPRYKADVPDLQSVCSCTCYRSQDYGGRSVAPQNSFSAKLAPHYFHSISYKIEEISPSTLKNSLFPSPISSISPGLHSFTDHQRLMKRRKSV
KCNK3 block: human KCNK3 channel inhibitors, primary screen, CHO cells, FluxOR thallium flux, B-score; Potassium channel subfamily K member 3 (Homo sapiens), O14649; FluxOR fluorescence; hits give low values; B-score at 10 µM; 0.84% of 340,000 active;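 active means B-score under library mean minus 4 SD, starting fluorescence ratio at most library mean plus 5 SD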;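 further: more negative B-score means stronger inhibition of thallium flux through KCNK3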
* marks the source's active call; other numbers are inactive results; i = inactive; / = no result shown.

SMILES | KCNQ1 block | hERG protect | KCNQ1 pot | KCNK9 block | KCNK3 block
Cc1ccc2c(c1)[C@H]1[C@H](CO2)[C@H](c2ccccc2)[C@]2(C)C(=O)N(C)CC(=O)N12 | / | / | / | / | i
CCC/C=C(\CCC)C(NS(=O)(=O)c1cccc2cccnc12)c1ccc(C(=O)OC)cc1 (configuration not stated) | 6* | -11.8 | i | i | /
CCOCCn1ccc2c(OCC(=O)NCc3ccccc3)cccc2c1=O | i | -9.3 | i | i | i
Cc1cccc(C(=O)N=c2c(C#N)cc3c(=O)n4cccc(C)c4nc3n2Cc2ccco2)c1 | 7* | -16.6 | i | i | i
CCOC(=O)c1sc(NC(=O)c2c(C)nn(Cc3ccccc3)c2C)cc1C | / | / | / | / | -11.2*
COc1cccc2sc(Nc3nc(-c4cc5ccccc5oc4=O)cs3)nc12 | i | -1.5 | i | -7.31* | i
CCOC(=O)C1=C(C)N(c2ccc(OC)cc2)C(=O)/C1=C\c1ccc(O)c(OCC)c1 | 6* | -13.6 | i | i | i
CC1(CCc2ccccc2)NC(=S)N(c2ccc(Cl)cc2)N1 (configuration not stated) | i | -5.9 | i | i | i
COc1ccc(N2CCN(c3nc4cc(C)ccc4cc3C=O)CC2)cc1 | i | -9.3 | i | i | i
CCC1(c2ccc(Cl)cc2)NC(=S)N(c2ccc(C)c(C)c2)N1 (configuration not stated) | i | 68.3* | 103* | i | i
OC(CNCc1ccc(F)cc1)(c1ccc(F)cc1)c1ccc(F)cc1 | i | -8.8 | i | -6.63* | i
COc1ccc(S(=O)Cc2ccc(C(=O)NCc3cccc(OC)c3)o2)cc1 (configuration not stated) | i | -7.7 | i | i | i
Oc1ccc(-c2csc(-c3ccccc3)n2)cc1O | i | -20.2 | i | i | i
CC1(C)C=Cc2c(ccc3c2OC[C@H](c2ccc(O)cc2O)C3)O1 | / | / | / | / | i
COC(=O)c1sc(NC(=O)COc2cccc3ccccc23)nc1C | i | 9.0* | i | i | i
Cc1sc2ncnc(SCC(=O)NC(=O)c3cccn3C)c2c1C | i | 1.3 | 11* | i | i
O=C(CCC(=O)Nc1ccc(Cl)cc1)N/N=C/c1ccc2c(c1)OCO2 | 6* | -4.6 | i | i | i
COCCNc1ccc([N+](=O)[O-])cc1C(=O)NC1CCCc2ccccc21 (configuration not stated) | i | -7.4 | i | i | i
Cc1[nH]n(-c2ccccc2)c(=O)c1N=Nc1nccs1 | i | 114.4* | 78* | i | i
Oc1c(Cl)cc(Cl)cc1C=Nc1ccc(Br)cc1 | i | 5.0* | i | i | i
O=C(NC(=S)N1CCN(c2ccccc2)CC1)c1ccccc1 | i | 10.3* | 20* | i | i
CCOc1cc(Br)cc(/C=C2\SC(=Nc3ccccc3)NC2=O)c1O | 6* | 1.5 | i | i | i
CC(C)(C)C(=O)NC(=S)NNC(=O)c1ccc(Cl)cc1Cl | i | -8.7 | 16* | i | i
Cc1ccc(S(=O)(=O)NCC(=O)OCC(=O)N(CCC#N)c2ccccc2)cc1 | / | / | / | / | i
COc1ccc(NC2CCCN(C(=O)C3=NN(C)C(=O)CC3)C2)cc1OC (configuration not stated) | i | -8.8 | i | i | i
SMILES | KCNQ1 block | hERG protect | KCNQ1 pot | KCNK9 block | KCNK3 block
CCOC(=O)C1=C(COC(=O)c2ccc([N+](=O)[O-])o2)NC(=O)NC1C (configuration not stated) | / | / | / | / | i
Cc1ccc(S(=O)(=O)N(C)C)cc1NC(=S)N(C)C1CCN(C)CC1 | i | -3.4 | i | i | i
CN(C)S(=O)(=O)c1cccc(NC(=O)Cc2ccc(Cl)cc2)c1 | i | -0.9 | i | i | i
CC(NC(=S)Nc1ccc([N+](=O)[O-])cc1)c1ccncc1 (configuration not stated) | 7* | -0.3 | i | i | i
COc1ccc(CCNC(=O)COC(=O)C23CC4CC(CC(C4)C2)C3)cc1 | i | -11.8 | i | i | i
N#Cc1cccc(S(=O)(=O)N2CCN(c3ccnc4cc(Cl)ccc34)CC2)c1 | i | -7.2 | i | i | i
CN(CC(=O)Nc1ccc(Cl)cc1)C(=O)CCC1CCCC1 | i | -1.7 | i | i | i
O=C(NCc1ccc(F)cc1)c1cc2sccc2n1Cc1ccc(F)cc1 | i | -9.1 | i | -10.4* | /
Cc1ccc(C#CC[N+]2(CC#Cc3ccc(C)cc3)CCCCC2)cc1 | 12* | -30.4 | i | i | i
Cc1ccc(-c2nc3c(Cl)cc(Cl)cc3c(=O)n2O)cc1 | i | 55.1* | 105* | i | i
CCOC(=O)c1c(C)[nH]c(C(=O)N/N=C/c2cc([N+](=O)[O-])ccc2O)c1C | 9* | -17.2 | i | i | i
CCN(CC)C(=O)Cn1cc(C(=O)C(=O)N2CCN(Cc3ccc4c(c3)OCO4)CC2)c2ccccc21 | i | -12.2 | i | i | i
OC1(c2ccc(Cl)cc2)CN(c2ccccc2)C2=[N+]1CCS2 (configuration not stated) | 6* | -14.1 | i | i | i
CCc1c(C)sc(NC(=O)c2cccs2)c1C(=O)OC(C)C | i | -9.6 | i | -6.59* | i
COc1ccc(-c2ccc(C#N)c(SCC(=O)OCc3ccccc3)n2)cc1OC | i | -4.5 | i | i | i
COc1ccc(Cc2nc3ccc(C(=O)NCC4COCCO4)cc3o2)cc1OC (configuration not stated) | i | -6.8 | i | i | i
O=C(CSc1nc2ccc(Nc3nc(N4CCCC4)nc(N4CCCC4)n3)cc2s1)NCc1ccco1 | 8* | -15.2 | i | i | i
Cc1cccc2sc(NC(=O)C3CCN(S(=O)(=O)c4cc([N+](=O)[O-])ccc4Cl)CC3)nc12 | 11* | -7.3 | i | i | i
COc1cccc(N=Nc2ccc3cccnc3c2O)c1 | i | -7.6 | 9* | i | i
O=[N+]([O-])/C=C/c1c(OCc2ccccc2)ccc2ccccc12 | i | 2.3 | i | -11.1* | i
Cc1nc(NC(=O)COC(=O)c2cccs2)c(Cl)cc1Cl | / | / | / | / | i
CCOC(=O)Cc1csc(NC(=S)NC(=O)c2ccccc2Br)n1 | i | 14.7* | 17* | i | i

Source: PubChem
